PMC3578163 (Chemical research in toxicology, 2013)
Like-named read-outs stand apart in the source and are kept apart here.

Key:
[1] = molecular target: T1, hpol κ^19–526 (Homo sapiens, UniProt Q9UBT6); experiment: polymerase-catalyzed primer extension; format: biochemical; details: read-out: IC50 for inhibition of DNA polymerase activity; five-minute time point; all four dNTPs 0.25 mM, MgCl2 5 mM; 20 nM enzyme, 200 nM DNA, 37 °C
T1 sequence (Q9UBT6 19-526): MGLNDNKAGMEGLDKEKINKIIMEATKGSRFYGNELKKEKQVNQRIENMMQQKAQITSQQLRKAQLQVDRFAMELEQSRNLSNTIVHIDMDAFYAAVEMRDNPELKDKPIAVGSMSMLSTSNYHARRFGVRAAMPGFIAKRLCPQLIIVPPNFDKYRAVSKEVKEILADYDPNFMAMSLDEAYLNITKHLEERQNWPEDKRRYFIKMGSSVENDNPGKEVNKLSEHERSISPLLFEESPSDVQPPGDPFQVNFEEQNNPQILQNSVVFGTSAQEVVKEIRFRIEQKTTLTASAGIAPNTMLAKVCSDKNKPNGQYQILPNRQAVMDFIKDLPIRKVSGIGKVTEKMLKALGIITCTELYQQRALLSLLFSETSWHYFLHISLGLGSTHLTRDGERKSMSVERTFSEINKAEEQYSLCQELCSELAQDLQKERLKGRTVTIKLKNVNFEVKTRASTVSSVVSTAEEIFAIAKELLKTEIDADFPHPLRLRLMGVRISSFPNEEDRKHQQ

[2] = molecular target: T1, hpol κ^19–526; format: binding; details: for Kd: read-out: Kd,DNA (polymerase binding to primer-template DNA)
Outline: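 Recombinant human polymerase (His/GST-tagged, expressed in E. coli BL21(DE3), tags cleaved) titrated into 2 nM FAM-labelled 13/18-mer primer-template at 25 °C. Buffer: 50 mM HEPES pH 7.5, 10 mM KOAc, 10 mM MgCl₂, 0.1 mM ZnCl₂, 0.1 mM EDTA, 10% DMSO, 0.1 mg/mL BSA. MK886 at 0–250 μM, with DMSO as control. Polarization read at ex 485/em 525 nm. Kd fitted with total DNA held constant.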

[3] = molecular target: T2, hpol ι^26–446 (Homo sapiens, UniProt Q9UNA4); format: biochemical; details: for kcat: dTTP
T2 sequence (Q9UNA4 26-446): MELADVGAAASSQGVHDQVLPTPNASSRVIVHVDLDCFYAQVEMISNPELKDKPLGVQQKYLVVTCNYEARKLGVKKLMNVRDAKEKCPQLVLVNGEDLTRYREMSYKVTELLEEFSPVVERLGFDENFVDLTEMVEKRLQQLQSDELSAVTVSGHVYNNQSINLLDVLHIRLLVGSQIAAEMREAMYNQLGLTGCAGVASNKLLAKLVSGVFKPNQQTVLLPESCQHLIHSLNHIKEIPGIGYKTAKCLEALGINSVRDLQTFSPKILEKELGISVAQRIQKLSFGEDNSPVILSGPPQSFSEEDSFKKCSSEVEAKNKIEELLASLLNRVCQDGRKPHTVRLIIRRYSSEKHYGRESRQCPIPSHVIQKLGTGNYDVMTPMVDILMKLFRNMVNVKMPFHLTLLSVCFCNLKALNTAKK
Outline: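 Tripartite substrate built by annealing an unlabelled 19-mer primer, a TAMRA-labelled 10-mer reporter and a BHQ2-labelled 29-mer template (1.4:1:1.5); 50 nM substrate used. Enzyme at 5 nM in 50 mM Tris-HCl pH 8.0, 0.01% Tween-20, 2 mM DTT, 40 mM KCl, 0.25 mM MnCl₂, 25 °C. Inhibitor or DMSO present; dTTP 1–200 μM. Fluorescence (ex 525/em 598 nm) read continuously up to 60 min. Linear-phase velocities fitted to a hyperbola.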

[4] = molecular target: T2, hpol ι^26–446; experiment: steady-state single-nucleotide; format: biochemical; details: for kcat: dCTP insertion
Outline: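 Single dCTP insertion on a FAM-labelled primer-template: 5 nM enzyme, 100 nM DNA. Started with dCTP (10 concentrations, 1–1500 μM) plus 2 mM Mg²⁺. MK886 at 20 nM, 50 nM, 1 μM or 10 μM, or DMSO. Time points quenched with 95% formamide/20 mM EDTA; products resolved on 16% acrylamide/7 M urea gels. Velocities fitted to Michaelis–Menten; kcat and KM taken after enzyme correction.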

[5] = molecular target: T3, hpol η^1–437 (Homo sapiens, UniProt Q9Y253); experiment: polymerase-catalyzed primer extension; format: biochemical; details: read-out: IC50 for inhibition of DNA polymerase activity; all four dNTPs 0.25 mM, MgCl2 5 mM; 20 nM enzyme, 200 nM DNA, 37 °C
T3 sequence (Q9Y253 1-437): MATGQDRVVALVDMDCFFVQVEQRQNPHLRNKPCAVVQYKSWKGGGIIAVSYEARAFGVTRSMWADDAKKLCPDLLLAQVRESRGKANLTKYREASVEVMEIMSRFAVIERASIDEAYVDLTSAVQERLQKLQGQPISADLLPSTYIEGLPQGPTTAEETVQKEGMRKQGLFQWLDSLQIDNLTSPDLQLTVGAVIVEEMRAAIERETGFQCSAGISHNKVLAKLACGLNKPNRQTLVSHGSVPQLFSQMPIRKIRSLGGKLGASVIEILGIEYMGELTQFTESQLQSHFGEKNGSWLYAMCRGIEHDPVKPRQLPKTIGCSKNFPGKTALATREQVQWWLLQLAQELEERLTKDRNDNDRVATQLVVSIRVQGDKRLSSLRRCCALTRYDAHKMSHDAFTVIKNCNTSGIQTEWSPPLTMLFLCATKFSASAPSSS

[6] = system: COX1; details: read-out: IC50 value for COX1 inhibition; in vitro activity assays; cited from earlier work

In the case of `CC(C)c1ccc2c(c1)c(SC(C)(C)C)c(CC(C)(C)C(=O)O)n2Cc1ccc(Cl)cc1` [MK886, 3-[1-(4-chlorobenzyl)-3-t-butyl-thio-5-isoproylindol-2-yl]-2,2-dimethylpropanoic acid], the IC50 [1] is reported as 63.8 ± 1.7 µM, the “change in binding affinity for hpol κ relative to that observed for hpol ι^26–446” value ([2]; hpol κ vs hpol ι^26–446) is reported as ~ 2 fold and the Kd ([2]; 25 μM MK886) is reported as 26 ± 9.1 nM. The Kd ([2]; 50 μM MK886) was 24.1 ± 9.4 nM, the Kd ([2]; 100 μM MK886) was 31.3 ± 12.1 nM and the Kd ([2]; 150 μM MK886) was 70.4 ± 15.7 nM. For the same compound, the Kd ([2]; 250 μM MK886) was 67.9 ± 17.1 nM, the kcat ([3]; 20 μM MK886, fluorescence-based assay) was 4.4 ± 0.1 min⁻¹ and the “Fold decrease in kcat/KM,dNTP” value ([3]; 20 μM MK886 vs no inhibitor) was 1.6. The kcat ([3]; 40 μM MK886, fluorescence-based assay) was 4.3 ± 0.1 min⁻¹, the “Fold decrease in kcat/KM,dNTP” value ([3]; 40 μM MK886 vs no inhibitor) was 2.1 and the kcat ([3]; 60 μM MK886, fluorescence-based assay) was 4.1 ± 0.2 min⁻¹. For the same compound, the “Fold decrease in kcat/KM,dNTP” value ([3]; 60 μM MK886 vs no inhibitor) was 2.4, the “mechanism of inhibition of DNA polymerase activity” value ([3]; fluorescence-based assay, diminished kcat and increased KM,dNTP) was “mixed-type inhibition” and the kcat ([4]; 0.02 μM MK886) was 1.4 ± 0.1 min⁻¹. For the same compound, the “Fold decrease in kcat/KM,dNTP” value ([4]; 0.02 μM MK886 vs no inhibitor) was 1.5, the kcat ([4]; 0.05 μM MK886) was 1.2 ± 0.1 min⁻¹ and the “Fold decrease in kcat/KM,dNTP” value ([4]; 0.05 μM MK886 vs no inhibitor) was 2.1. The kcat ([4]; 1 μM MK886) was 1.6 ± 0.1 min⁻¹, the “Fold decrease in kcat/KM,dNTP” value ([4]; 1 μM MK886 vs no inhibitor) was 2.1 and the kcat ([4]; 10 μM MK886) was 1.5 ± 0.1 min⁻¹. For the same compound, the “Fold decrease in kcat/KM,dNTP” value ([4]; 10 μM MK886 vs no inhibitor) was 2.8, the “mechanism of inhibition of DNA polymerase activity” value ([4]; single-nucleotide insertion, kcat and Km,dNTP both altered) was “mixed-model of inhibition” and the IC50 [5] was 45.8 ± 8.4 µM. For the same compound, the IC50 [6] was 8 µM.
